# Experimental data from the array DNA melting data of Ke et al. (doi:10.1101/2024.01.08.574731).
# Legend:
# [1] = melting temperature; fluorescence melt of hairpins on a sequencing array, two-state fit, raised by 9.35 °C to match UV melts; conditions: sodium 0.088 M
# Method in brief: (§1)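 Library hairpins on a sequenced MiSeq flow cell carried annealed Cy3 and quencher oligos, and their Cy3 fluorescence was imaged in 50 mM Na-HEPES pH 8.0 with 25 mM NaCl, in 2.5 °C steps up to 60 °C. Signals were normalised to Cy3 before quenching and to control constructs. Melting temperature and folding enthalpy were obtained from bootstrapped two-state fits, combined by inverse-variance weighting across four replicates, and the fitted temperatures were then raised by 9.35 °C to match UV melts.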
# [2] = folding enthalpy; higher = less favourable; fluorescence melt of hairpins on a sequencing array, two-state fit; conditions: sodium 0.088 M
# Method in brief: as §1
Sequence,Tm [1] [°C],folding enthalpy [2] [kcal/mol]
GTGCTCGGAAACGGGTAC ((.(.((....)).).)),41.9,-32.8
GCTCGCGAAAGCGTGAGC ((((((....)))..))),53.4,-18
GCGGAGGCCGC ((((...)))),58.9,-18
GACGCAGGAAACTGCATC ((.((((....)))).)),36.2,-13.5
GATCTGATAGCAGATC ((((((....)))))),46.8,-34.4
GCGCATCCGAAAGGACGC (((..(((....)))))),50.2,-20.5
GGTACCGAAAGGTTTACC ((((((....)))..))),37.1,-13.8
GCGTCTGGAAACGGACGC (((((.(....).))))),64.3,-48.5
GCTGGCCCGAAAGGGAGC (((..(((....)))))),44,-12.7
GGATCCGGAAACGGGTTC (.(.(((....))).).),38,-16.8
GATCAACAGTTGATC ((((((...)))))),41.7,-40.3
GATCGACCTCTCGATC ((((((....)))))),50,-35.8
GAGCCCCGAAAGGGACTC (((.(((....))).))),58.6,-35.2
GCCTTGCGAAAGCCAAGC ((.(.((....)).).)),39,-8.85
GCACAACGAAAGTTTGC (((.(((....)))))),44.5,-25.6
GCGAGAGCGAAAGCTCGC (((..(((....)))))),65.6,-9.94
GAGTCGCGAAAGCGCTC (((.(((....)))))),54.6,-15.4
GAGAGGACGAAAGTCCTC (((..(((....)))))),60.8,-8.73
GACTGGGGAAACCTAGTC ((((.((....)).)))),47.8,-32.8
GCTCTCGAAAGAGTAGC ((((((....))).))),47.2,-27.8
GGGACCGAAAGGTGTCCC ((((((....)))..))),51.3,-23.4
GCTGAGCGAAAGCCCTGC ((.(.((....)).).)),42.5,-17.7
GCATCCGAAAGGACTGC ((((((....))).))),47.8,-15
CCCATGAAAATGGG (((((....))))),51.2,-20.9

Sequence,Tm [1] [°C],folding enthalpy [2] [kcal/mol]
GTGCACGGAAACATGCAC (((((.(....).))))),47.9,-34.6
GGGTCGGGAAACCGGTCC ((..(((....)))..)),47.2,-28.5
GCTGCCGAAAGGCGAGC ((((((....))).))),64.3,-18.6
GATCAGGGCCCTGATC ((((((....)))))),60.3,-58.9
GAGATCGGAAACGATCCC (.(((((....))))).),42.9,-12.9
GATCTGGACCCAGATC ((((((....)))))),53,-43.8
CCAGGGAAACCTGG (((((....))))),53,-20.6
GGACGCCGAAAGGCCTCC (((.(((....))).))),44.5,-19.1
GTTAGGCCGAAAGGCAAC (((..(((....)))))),32.1,-9.31
TATGGGAAACCATA (((((....))))),37.2,-14.9
GCGTTGTCGAAAGACCGC (((..(((....)))))),50.6,-27.1
GCTATGGGAAACTGTAGC ((((..(....)..)))),36,-25.2
TTAGCGAAAGCTAA (((((....))))),51.2,-16.2
GCACAGCGAAAGCTCTGC (((.(((....))).))),40.6,-25.6
AACGGGAAACCGTT (((((....))))),50.6,-18.5
GCGATCAATCGC ((((....)))),51.1,-24.9
GGCCTTGGAAACAGGGCC ((((.((....)).)))),57.1,-46
GAGATTGGAAACAACCTC (((.(((....))).))),32,-21
GATCCTGGTGAGGATC ((((((....)))))),52.5,-42.1
GGCCAGGGAAACCTAGCC (((.(((....))).))),43.2,-28.4
GCGTTGCGAAAGCAGGGC ((..(((....)))..)),55.7,-23.5
GTCCTACCGAAAGGTGAC (((..(((....)))))),32.5,-11.1
GAATGTGGAAACACGTTC (((.(((....))).))),47.8,-32.3
GTAAAAGCGAAAGCTTAC (((..(((....)))))),35.9,-11.6

Sequence,Tm [1] [°C],folding enthalpy [2] [kcal/mol]
GGTGACGAAAGTCGTACC ((((((....)))..))),46.2,-15.6
GCTTGTCGAAAGACTAGC (((.(((....))).))),53.9,-34
GTATGTGCGAAAGCATAC (((..(((....)))))),35,-11.7
GCGCTCGAAAGAGTACGC ((((((....)))..))),50,-25.6
GAGGACCGAAAGGTTCTC (((.(((....))).))),59.4,-35.2
GCCGCGCGAAAGCCGGGC (((..((....))..))),68.2,-18.5
GCGCGTACGAAAGTACGC (((..(((....)))))),63.2,-6.65
GTAGGTGGAAACACCTAC (((((((....))))))),60.5,-36.7
GCTAGGCGAAAGCCTCGC ((.((((....)))).)),58.9,-17.8
GCATAGCGAAAGCCATGC ((((.((....)).)))),53.3,-28.5
GCGGTGCGAAAGCCCGGC ((.(.((....)).).)),61.7,-12.4
GGGGAAGGAAACTTCCCC (((((((....))))))),65,-30.4
GTCGACGGAAACGTCGGC (.(((((....))))).),64.8,-22.3
GTCGTCGAAAGACAAGAC ((((((....)))..))),44.7,-20
GAGGATGGAAACATCTTC ((.((((....)))).)),38.1,-27.1
GGACAAGGAAACTTGTTC (.(((((....))))).),43,-25.9
GATCGTTTGGACGATC ((((((....)))))),56.3,-44.5
GGAAGTGCGAAAGCATCC (((..(((....)))))),31.3,-10.6
GATCTCGAATGAGATC ((((((....)))))),57.5,-39.5
GTAGACGAAAGTCACTAC ((((((....)))..))),41.1,-14.2
GGTGTTGGAAACGACATC (.(((.(....).))).),33.2,-21.3
GGAGGACGAAAGTCGTCC (((.(((....))).))),59.4,-28.9
GAGCCAGAAATGGCTC ((((((....)))))),66.8,-32.4
CGAAATCGGAAACGATCG (((..(((....)))))),34,-22.6

Sequence,Tm [1] [°C],folding enthalpy [2] [kcal/mol]
CATGTGAAAACATG (((((....))))),47.2,-23.3
GATCACAACGGTGATC ((((((....)))))),56,-38.7
GCCGTTCGAAAGAAGGC (((.(((....)))))),50.4,-30.4
GAGTATGGAAACATACCC (.(((((....))))).),31.4,-19.4
GGTTGTGGAAACGTAACC ((((..(....)..)))),35.7,-24.3
GGAGCACGAAAGTGTTCC (((.(((....))).))),58.8,-39.8
ACCAGGAAACTGGT (((((....))))),49.2,-21.4
ACTGGGAAACCAGT (((((....))))),47.6,-15.9
GATCCACATTTGGATC ((((((....)))))),50.7,-36.8
GATCCGGCTCGGATC ((((((...)))))),59.7,-39.6
GTTCCCGAAAGGGATAAC ((((((....)))..))),36.5,-10.2
GCTTGTGGAAACGCAAGC (((((.(....).))))),55.6,-39.5
GATCTTATACAAGATC ((((((....)))))),42.6,-33.8
GCACTTGGAAACAGGTGC ((((.((....)).)))),51.7,-48.4
GACCCCGGAAACGAGGCC (.((.((....)).)).),27.5,-15
GTACACGAAAGTGGATAC ((((((....)))..))),34.5,-11.8
GCTCTCGAAAGAGCCAGC ((((((....)))..))),37.5,-11.3
GATCCAGGACTGGATC ((((((....)))))),56.2,-41.1
GGTAGTGGAAACATTACC ((((.((....)).)))),41.6,-34.3
GATCACGGCGGTGATC ((((((....)))))),58.8,-45.6
GATCCATTACTGGATC ((((((....)))))),51.1,-29.9
